Test [1] can be described thus: Inhibition of chymotrypsin-like activity of rat liver proteasome using fluorogenic substrates for 6 hrs. In short, it runs like this:
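The chymotrypsin-like activity of the proteasome was measured by a previously reported procedure. Inhibition was expressed as an IC50 in μM.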

The test system of test [2] is Macrophage (Homo sapiens). Kind of test: Inhibition of cholesterol ester accumulation in human monocyte-derived macrophages at 20 uM.
Test [3] deals with HeLa. In words: Cytotoxicity against human HeLa cells after 3 days by MTT assay. The settings on record: 72 h. It counts as functional, cell-based. In short, it runs like this: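 HeLa cells were used, following a previously reported procedure. The result was expressed as an IC50 in μM.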
A general note: Formazan colour is commonly taken as a measure of viable cells.

As usually defined, the IC50 is the point on the concentration scale where inhibition reaches its midpoint. As usually defined, the inhibition is the percentage by which the read-out fell short of the control. Regarding `O=C(O)/C=C\CCCN1C(=O)C[C@]23CN4CCCC/C=C\CC[C@](O)(C=C(c5nccc6c5[nH]c5ccccc56)[C@@H]2CC4)[C@H]13`, the IC50 in test [1] was 33 µM; in test [3] it was above 50 µM. This molecule also registered an inhibition at 20 µM in test [2] of 0%.

As to `O[C@@H]1CC[C@@]23C[C@]45CN6CCCC/C=C\CC[C@](O)(C=C(c7nccc8c7[nH]c7ccccc78)[C@@H]4CC6)[C@@H]5N2CC[C@@H]1O[C@@]12CC[C@@H](O3)[C@@H](O)CCN1[C@@H]1[C@]3(CN4CCCC/C=C\CC[C@]1(O)C=C(c1nccc5c1[nH]c1ccccc15)[C@@H]3CC4)C2`, the IC50 in test [1] was 0.13 µM; in test [3], 5.4 µM. 20 µM produced 92% inhibition in test [2].

`O[C@]12C=C(c3nccc4c3[nH]c3ccccc34)[C@@H]3CCN(CCCC/C=C\CC1)C[C@@]31C[C@@H]3/C=C\CCCCN3[C@H]12` [MANZAMINE A]: the IC50 in test [1] amounted to 2 µM; in test [3], 13 µM. In addition, at 20 µM the inhibition in test [2] was 80%.

In the case of `O[C@@H]1CC[C@@]23C[C@]45CN6CCCC/C=C\CC[C@](O)(C=C(c7nccc8c7[nH]c7ccccc78)[C@@H]4CC6)[C@@H]5N2CC[C@@H]1O3`, the figures for the concentration for half-maximal inhibition (IC50) in test [1] and in test [3] were 0.34 µM and 16 µM, respectively. The molecule also showed an inhibition at 20 µM in test [2] of 91%.

The values are drawn from ChEMBL document CHEMBL3297652, “Acantholactam and pre-neo-kauluamine, manzamine-related alkaloids from the Indonesian marine sponge Acanthostrongylophora ingens” (J Nat Prod, 2014).
